SMILES strings stand for the structures. Values after ≈ are worked out from the molar mass of the structure shown.

The assay deals with Mycobacterium tuberculosis. Kind of assay: Antitubercular activity against drug sensitive Mycobacterium tuberculosis H37Rv ATCC 27294 by microplate Alamar blue assay. It counts as functional. A digest of the protocol:
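Modified microplate Alamar Blue assay. H37Rv ATCC 27294 is susceptible to streptomycin, isoniazid, rifampin, ethambutol and pyrazinamide. Clinical isolate CIBIN/UMF15:99 is resistant to the same five drugs. Test stocks were 2 mg/mL in 20% DMSO in Middlebrook 7H9 broth, filter-sterilized. Final concentrations ran from 100 to 0.78 µg/mL. Read-out was MIC, at least in triplicate.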
For the compound `CN[C@@H]1[C@H](O[C@H]2[C@H](O[C@H]3[C@H](O)[C@@H](O)[C@H](N=C(N)N)[C@@H](O)[C@@H]3N=C(N)N)O[C@@H](C)[C@]2(O)C=O)O[C@@H](CO)[C@H](O)[C@H]1O` [STREPTOMYCIN], it took 0.5 µg/mL (≈ 0.86 µM) to inhibit growth (MIC).

On to `NNC(=O)c1ccncc1` [ISONIAZID], for which the MIC was determined as 0.06 µg/mL (≈ 0.438 µM).

In the case of `CO[C@H]1/C=C/O[C@@]2(C)Oc3c(C)c(O)c4c(O)c(c(/C=N/N5CCN(C)CC5)c(O)c4c3C2=O)NC(=O)/C(C)=C\C=C\[C@H](C)[C@H](O)[C@@H](C)[C@@H](O)[C@@H](C)[C@H](OC(C)=O)[C@@H]1C` [RIFAMPIN], the MIC came out at 0.06 µg/mL (≈ 0.0729 µM).

`CC(C)=CCC[C@H](C)[C@@H]1CC[C@@H](C)c2c(O)cc(C)cc21` [LEUBETHANOL]: the lowest concentration to inhibit growth (MIC) was 12.5 µg/mL (≈ 43.6 µM).

Take `CC[C@@H](CO)NCCN[C@@H](CC)CO` [ETHAMBUTOL]: the MIC worked out at 2 µg/mL (≈ 9.79 µM).

By MIC is commonly meant the least concentration at which growth counts as inhibited.

(Values after ChEMBL document CHEMBL1821701, “Stereochemical analysis of leubethanol, an anti-TB-active serrulatane, from Leucophyllum frutescens” (2011).)
